# ChEMBL document CHEMBL5236663, “Structure-activity relationship of dibenzylideneacetone analogs against the neglected disease pathogen, Trypanosoma brucei” (Bioorg Med Chem Lett, 2023)
# pEC50: −log10 of the molar value. Activity calls are given as the source filed them. The calls are words filed in the database; no cut-off is given here.
# How the values were obtained:
# [1] = system: Trypanosoma brucei; test: Antitrypanosomal activity against Trypanosoma brucei Lister 427 assessed as parasite growth inhibition measured after 72 hrs by SYBER green staining based multilabel reader analysis; type: functional, organism-based; settings: Lister 427, 72 h
# Summary of the method: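 Bloodstream-form T. b. brucei Lister 427 were screened first at 4 μM, and compounds giving >50% growth inhibition went on to eight-point dose-response. Viability was read by SYBR green after 72 h, giving EC50. At least three assay replicates were run, each in duplicate, reported as mean ± SD.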
# [2] = system: HEK293; test: Cytotoxicity against human HEK293 cells assessed as reduction in cell viability at 20 uM measured after 48 hrs by resazurin reagent based multilabel reader analysis; type: toxicity; settings: hek293, 48 h
# [3] = system: Trypanosoma brucei; test: Antitrypanosomal activity against Trypanosoma brucei Lister 427 assessed as time required to kill the parasite at 0.5 to 2 uM by hemocytometer cell counting analysis; type: functional; settings: dose 0.5-2 µM
# Summary of the method: (§1)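 Time-to-kill on bloodstream-form Lister 427 parasites. Test compound was used at 1, 2 and 4 μM, and pentamidine at 0.5, 1 and 2 μM. Parasites were counted over time by hemocytometer, with counts normalized to a DMSO negative control. Three replicates, mean ± SD.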
# [4] = Selectivity index, ratio of CC50 for cytotoxicity against human HEK293 cells to EC50 for antitrypanosomal activity against Trypanosoma brucei Lister 427; type: toxicity, cell-based; settings: read-out: Ratio CC50/EC50
# [5] = system: Trypanosoma brucei; test: Antitrypanosomal activity against Trypanosoma brucei Lister 427 assessed as parasite growth inhibition at 1 uM measured for 6 to 48 hrs by SYBER green staining based multilabel reader analysis; type: functional, organism-based; settings: time 6-48 hrs
# Summary of the method: (§2)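 Washout test on bloodstream-form Lister 427 trypanosomes to tell trypanocidal from trypanostatic action. Compound at 1, 2 or 4 μM was incubated for 6, 4 or 2 h respectively, and the parasites were then washed three times. Regrowth and division were monitored for a further 48 h.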
# [6] = system: Trypanosoma brucei; test: Antitrypanosomal activity against Trypanosoma brucei Lister 427 assessed as parasite growth inhibition at 2 uM measured for 4 to 48 hrs by SYBER green staining based multilabel reader analysis; type: functional, organism-based; settings: time 4-48 hrs; summary of the method: as §2
# [7] = system: Trypanosoma brucei; test: Antitrypanosomal activity against Trypanosoma brucei Lister 427 assessed as parasite growth inhibition at 4 uM measured for 2 to 48 hrs by SYBER green staining based multilabel reader analysis; type: functional, organism-based; settings: time 2-48 hrs; summary of the method: as §2
# [8] = system: Trypanosoma brucei; test: Antitrypanosomal activity against Trypanosoma brucei Lister 427 assessed as time required to kill the parasite at 1 to 4 uM by hemocytometer cell counting analysis; type: functional; settings: dose 1-4 µM; summary of the method: as §1
# [9] = system: Trypanosoma brucei; test: Antitrypanosomal activity against Trypanosoma brucei Lister 427 assessed as time required to kill the parasite at 2 to 4 uM by hemocytometer cell counting analysis; type: functional; settings: dose 2-4 µM; summary of the method: as §1
SMILES,pEC50 [1],CC50 [2] [µM],other results
O=C(/C=C/c1cccc(Br)c1)/C=C/c1cccc(Br)c1,< 5.40,> 20,–
OC(CCc1ccccc1Cl)CCc1ccccc1Cl,< 5.40,> 20,–
COc1cc(CCC(O)CCc2cc(OC)c(OC)c(OC)c2)cc(OC)c1OC,< 5.40,> 20,–
COc1cc(/C=C/C(=O)/C=C/c2ccc(O)c(OC)c2)ccc1O,6.08,9.74,–
Cc1ccc(CCC(O)CCc2ccc(C)cc2)cc1,< 5.40,> 20,–
O=C(CCc1cccc(Br)c1)CCc1cccc(Br)c1,< 5.40,> 20,–
COc1cc(CCC(=O)CCc2cc(OC)c(OC)c(OC)c2)cc(OC)c1OC,< 5.40,> 20,–
Cc1ccc(/C=C/C(=O)/C=C/c2ccc(C)cc2)cc1,< 5.40,> 20,–
Cc1ccc(CCC(=O)CCc2ccc(C)cc2)cc1,< 5.40,> 20,–
CN(C)c1ccc(/C=C/C(=O)/C=C/c2ccccc2)cc1,< 5.40,9.79,–
OC(CCc1cccc(Br)c1)CCc1cccc(Br)c1,< 5.40,> 20,–
COc1ccc(CCC(O)CCc2ccc(OC)c(OC)c2)cc1OC,< 5.40,> 20,–
COc1ccc(/C=C/C(=O)CC(=O)/C=C/c2ccc(OC)cc2OC)c(OC)c1,< 5.40,–,–
COc1ccc(/C=C/C(=O)CC(=O)/C=C/c2ccc(OC)c(OC)c2)cc1OC [TETRAMETHOXYCURCUMIN],< 5.40,> 20,–
COc1ccc(/C=C/C(=O)/C=C/c2ccc(OC)cc2)cc1,< 5.40,> 20,–
COc1cccc(/C=C/C(=O)CC(=O)/C=C/c2cccc(OC)c2)c1,< 5.40,> 20,–
COc1cccc(/C=C/C(=O)/C=C/c2cccc(OC)c2)c1,< 5.40,> 20,–
O=C(CCc1ccccc1Cl)CCc1ccccc1Cl,< 5.40,> 20,–
O=C(/C=C/c1ccc(Cl)c(Cl)c1)CC(=O)/C=C/c1ccc(Cl)c(Cl)c1,< 5.40,> 20,–
O=C(/C=C/c1ccccc1)CC(=O)/C=C/c1ccccc1,< 5.40,> 20,–
COc1ccc(CCC(=O)CCc2ccc(OC)c(OC)c2)cc1OC,< 5.40,> 20,–
COc1ccc(/C=C/C(=O)/C=C/c2ccccc2)cc1,< 5.40,5.49,–
COc1cc(/C=C2\CCC/C(=C\c3cc(OC)cc(OC)c3)C2=O)cc(OC)c1,< 5.40,3.7,–
O=C(/C=C/c1ccc(C(F)(F)F)cc1)CC(=O)/C=C/c1ccc(C(F)(F)F)cc1,< 5.40,> 20,–

# Further compounds by rising pEC50 [1], results first:
pEC50 [1],SMILES,CC50 [2] [µM],other results
5.40,COc1cc(/C=C/C(=O)CC(=O)/C=C/c2cc(OC)c(OC)c(OC)c2)cc(OC)c1OC,–,–
5.43,Cc1ccc(/C=C/C(=O)/C=C/c2ccccc2)cc1,–,–
5.48,O=C(/C=C/c1cccc(O)c1)CC(=O)/C=C/c1cccc(O)c1,6.73,–
5.60,O=C(/C=C/c1ccccc1)/C=C/c1ccc(C(F)(F)F)cc1,> 20,–
5.63,O=C(/C=C/c1ccccc1)/C=C/c1ccc(Br)cc1,7.05,–
5.67,O=C(/C=C/c1ccccc1)/C=C/c1ccc(Cl)c(Cl)c1,11.3,–
5.71,O=C(/C=C/c1ccccc1)/C=C/c1ccc(Cl)cc1,> 20,–
5.75,COc1cc(/C=C/C(=O)CC(=O)/C=C/c2ccc(O)c(OC)c2)ccc1O [CURCUMIN],5.56,–
5.85,O=C(/C=C/c1ccc(F)cc1)/C=C/c1ccc(F)cc1,7.64,–
5.90,O=C(/C=C/c1ccccc1)/C=C/c1ccc(O)cc1,5.85,–
6.18,COc1cc(/C=C/C(=O)/C=C/c2ccccc2)ccc1O,5.63,–
6.38,COc1ccc(/C=C/C(=O)/C=C/c2ccc(OC)c(OC)c2)cc1OC,4.55,selectivity ratio [4]: > 10
6.39,COc1ccc(/C=C/C(=O)/C=C/c2ccc(O)c(O)c2)cc1,6.61,–
6.43,O=C(/C=C/c1ccccc1)/C=C/c1ccc(O)c(O)c1,5.54,–
6.44,COc1cc(/C=C/C(=O)/C=C/c2cc(OC)c(OC)c(OC)c2)cc(OC)c1OC,0.3,–
6.51,O=C(/C=C/c1ccccc1Cl)/C=C/c1ccccc1Cl,4.27,selectivity ratio [4]: > 10
6.54,O=C(/C=C/c1ccccc1)/C=C/c1cccc(O)c1,5.79,–
6.62,COc1cc(/C=C/C(=O)/C=C/c2cc(OC)cc(OC)c2)cc(OC)c1,1.45,–
6.70,O=C1/C(=C/c2ccccc2F)CNC/C1=C\c1ccccc1F,3.58,–
6.70,O=C(/C=C/c1ccccc1)/C=C/c1cccc([N+](=O)[O-])c1,2.88,Activity [5]: Active; Activity [6]: Active; Activity [7]: Active; Time [8]: <24 h; Time [9]: <6 h
7.92,N=C(N)c1ccc(OCCCCCOc2ccc(C(=N)N)cc2)cc1 [PENTAMIDINE],> 4,Time [3]: >30 h
